# From PubChem BioAssay AID624466 (The Scripps Research Institute Molecular Screening Center, 2012)
# In all, about 360,000 compounds went through this assay and about 5,400 (1.5%) were called active. The list comes from a sample in which actives are over-represented; it also holds similar structures and randomly drawn compounds. Values without a mark were called inactive.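 How the source made its calls: active means inhibition above a per-plate cutoff, the mean inhibition of test compounds on that plate plus 3 SD (cut at about 49% in these data); inactive means the rest.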
# Target: Trace amine-associated receptor 1 (Homo sapiens) (UniProt Q96RJ0)
# Test: human TAAR1 antagonists, primary screen, Fluo-8 calcium fluorescence, CHO RD-HGA16 cells (AID 624466);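 further: 0% = DMSO plus EC80 beta-PEA response and 100% = DMSO alone without agonist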
# Details: CHO RD-HGA16 TAAR1, Fluo-8 calcium fluorescence, antagonist; at 3 µM; stronger effect = higher value
# Outline: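 test system = CHO RD-HGA16 cells bearing hTAAR1 | replication = singlicate | controls = DMSO-only wells and EC80 β-PEA-stimulated wells | reagent = EC80 β-phenethylamine stimulus | read-out basis = percent inhibition of PEA-evoked calcium signal, max/basal emission ratio | schedule = seeding 17-24 h prior, 75-min 37 °C, 30-min RT dye loading | signal = kinetic Fluo-8 calcium fluorescence measurement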
# Chain of Trace amine-associated receptor 1 (Homo sapiens) (Q96RJ0 whole entry, looked up): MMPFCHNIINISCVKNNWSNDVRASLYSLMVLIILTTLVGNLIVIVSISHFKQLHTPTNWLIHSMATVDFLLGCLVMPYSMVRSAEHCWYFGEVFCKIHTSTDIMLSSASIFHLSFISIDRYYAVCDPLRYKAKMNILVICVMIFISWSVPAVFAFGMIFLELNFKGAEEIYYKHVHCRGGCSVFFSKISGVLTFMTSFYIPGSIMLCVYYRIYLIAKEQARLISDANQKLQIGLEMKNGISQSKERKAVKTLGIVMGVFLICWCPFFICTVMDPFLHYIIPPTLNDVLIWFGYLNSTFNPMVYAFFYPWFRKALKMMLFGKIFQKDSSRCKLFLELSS
row,Structure (SMILES),inhibition
1,COc1ccc(C2=NS(=O)(=O)N(C)C(C(=O)N(C)Cc3ccccc3)=C2)cc1,11.5%
2,COc1cccc(N2CCN(C(=O)Nc3ccc4c(c3)NC(=O)CO4)CC2)c1,11.5%
3,Nc1nonc1-n1nnc(C(=O)N/N=C/c2c[nH]c3ccccc23)c1-c1ccccc1,59% (active)
4,COc1cccc(CNc2nc(NCc3cccs3)nc3ccsc23)c1,76.6% (active)
5,CCOc1ccc(S(=O)(=O)NCCC(=O)NNC(=O)c2ccc(F)cc2)cc1,-12%
6,OC(CNCCc1ccc(Cl)cc1Cl)COc1ccccc1 (stereo unspecified),52.8% (active)
7,Cc1ccc(C(=O)N/C(=C\c2ccc(F)cc2)C(=O)NCCN2CCOCC2)cc1,0.72%
8,CCNS(=O)(=O)c1ccc(CCC(=O)N2CCN(c3ccc(OC)cc3)CC2)cc1,8.27%
9,O=C(Nc1ccc(C2CC2(Cl)Cl)cc1)c1cccc([N+](=O)[O-])c1 (stereo unspecified),49.6% (active)
10,O=C1Nc2c(Br)cc(Br)cc2C1(O)N1CCOCC1 (stereo unspecified),1.94%
11,COc1ccccc1N1CC(C(=O)NCCN2C(=O)S/C(=C\c3cccnc3)C2=O)CC1=O (stereo unspecified),-4.74%
12,CC(C)(C)OC(=O)NCCCCCNC(=O)c1[nH]cnc1C(=O)Nc1nccs1,38.9%
13,CC(=NNC(N)=O)c1ccc(Cl)c(-n2cccc2)c1,-7.84%
14,O=C(N/N=C/c1ccc(OC(=O)c2ccccc2Cl)cc1)c1ccc(O)cc1,68.9% (active)
15,CC1(C(=O)NCc2ccccc2)CSCC(=O)N1CCCN1CCOCC1 (stereo unspecified),-18.5%
16,N#C/C(=C\c1ccc(N2CCOCC2)o1)C(=O)N1CCOCC1,-12.1%
17,CS(=O)(=O)N1CCc2cc(C(=O)Nc3ccccc3)ccc21,9.11%
18,Fc1ccccc1/C=N/Nc1cc(N2CCCCC2)ncn1,-0.85%
19,COC(=O)[C@H](CC(C)C)NS(=O)(=O)c1c(F)cccc1F,-8.02%
20,Cc1cccc(C(=O)OCC(=O)Nc2sccc2C(N)=O)c1C,-21.5%
21,O=C(C[C@H]1CC[C@H]2[C@@H](COC[C@H](O)CN2C(=O)c2ccccn2)O1)N1CCN(c2ccccc2)CC1,-9.63%
22,Clc1cccc2c1C1CC2CCN1Cc1ccccc1 (stereo unspecified),-3.53%

row,Structure (SMILES),inhibition
1,CCC(C)CN1C(=O)CN(S(C)(=O)=O)CC1(C)C(=O)Nc1ccc2c(c1)OCCO2 (stereo unspecified),-7.39%
2,COc1ccccc1Cc1c(-c2ccc(F)cc2)nc2ccc(C)cn12,-18.1%
3,O=C(CSc1nnc(-c2ccco2)o1)NCC(=O)c1ccccc1,-36%
4,COC(=O)C1=C(C)NC(=S)NC1c1ccc(OC)cc1 (stereo unspecified),-22.6%
5,Cc1cc(C)cc(N(CC(=O)NCC2CCCO2)S(=O)(=O)c2c(C)noc2C)c1 (stereo unspecified),-14.5%
6,COc1cccc(CNC(=O)[C@H]2CCCN2C(=O)[C@H]2CCCN2C(=O)c2ccc(F)cc2)c1,-14.1%
7,CCCCc1nc(NCc2ccccc2)c(C#N)c2c1CCCC2,-12.6%
8,Cc1ccsc1C(=O)NNC(=O)COc1ccc(Br)cc1,-10.4%
9,COc1ccc(CCNC(=O)C(=O)NCC2OCCN2S(=O)(=O)c2ccc(OC)c(C)c2)cc1 (stereo unspecified),53.6% (active)
10,Clc1ccccc1Nc1nc(NCc2cccs2)nc2ccsc12,7.32%
11,COc1ccc2nc3n(c(=O)c2c1)-c1ccc(Cl)cc1C(=O)NC3Cc1ccccc1 (stereo unspecified),25.3%
12,N#Cc1ccc(C(c2nnnn2CCc2ccccc2)N2CCCCCC2)cc1 (stereo unspecified),19.8%
13,NC(=O)COc1ccc(/C=N/NC(=O)C2CCCN2S(=O)(=O)c2ccc(Cl)cc2)cc1 (stereo unspecified),15.8%
14,CC12CCC(=O)N1C(C(=O)NCCN1C(=O)S/C(=C\c3ccccc3F)C1=O)CS2 (stereo unspecified),-27.9%
15,Cc1cccc(NC(=O)c2ccc(COc3ccccc3[N+](=O)[O-])o2)n1,51.5% (active)
16,COc1cc(C(=O)OC(C)C(=O)NCC2CCCCC2)cc(NC(=O)c2ccco2)c1OC (stereo unspecified),-4.96%
17,Cc1cccc(N(C(=O)c2csnn2)C(C(=O)NCc2ccccc2)c2ccncc2)c1 (stereo unspecified),-12.4%
18,CCN1C(=O)N[C@@H]2C[C@H](C(=O)N3CCCC3)[C@H](C)[C@H](c3ccccc3)C[C@@H]21,6%
19,Cc1cc(Br)ccc1NC(=O)c1cnc(N2CCN(c3ccccn3)CC2)c2ccccc12,67.1% (active)
20,CC(=O)c1ccc(S(=O)(=O)NCC2CCN(C(=O)C(=O)c3cccs3)CC2)cc1,-6.62%
21,CCCNC(=O)C1(C)CCN(Cc2csc(-c3ccc(Cl)cc3)n2)C1 (stereo unspecified),-5.66%
22,COc1ccc(NC(=O)N(C)C[C@@H]2OCCCC[C@@H](C)Oc3ccc(NC(=O)NC4CCCCC4)cc3C(=O)N([C@H](C)CO)C[C@@H]2C)cc1,2.84%

row,Structure (SMILES),inhibition
1,COCc1cc(N2CCN(C(=O)OC(C)(C)C)C[C@@H]2C)ccc1N1CCN(Cc2ccccc2)[C@H](C)C1,-3.16%
2,COc1ccc(C(=O)Nc2ccc(C(=O)NCC3CCCO3)cc2)c(OC)c1OC (stereo unspecified),-23%
3,Cc1ccc(NC(=O)CN(C)C(=O)Cn2nnc(-c3ccccc3)n2)cc1,-1.85%
4,Cc1cccc(OCC(O)Cn2c(=N)n(CCN3CCOCC3)c3ccccc32)c1 (stereo unspecified),-7.65%
5,CC1(C(=O)Nc2ccc3c(c2)OCCO3)CSCC(=O)N1CCOc1ccccc1 (stereo unspecified),-7.49%
6,CCCCCc1c(-c2cccc(Br)c2)ncn1CCc1ccccc1OC,43.2%
7,CCOc1cc(N2CCOCC2)c(OCC)cc1NC(=O)COc1cccc2cccnc12,56.4% (active)
8,COC(=O)Nc1ccc(S(=O)(=O)Nc2cc(OC)nc(OC)n2)cc1,-1.45%
9,COc1ccc(CN(CC(=O)NC2CCCC2)C(=O)CCC(=O)Nc2cc(C)on2)cc1,-2.7%
10,Cc1ccc(CNC(=O)c2cc(-c3ccccc3C)n(CC3CC(c4cccc([N+](=O)[O-])c4)=NO3)n2)cc1 (stereo unspecified),7.96%
11,C=CCCN(Cc1ccccc1)S(=O)(=O)c1ccccc1Br,35.3%
12,O=C(COC(=O)c1ccccc1SCC(=O)N1CCCC1)Nc1ccccc1OC(F)F,56.5% (active)
13,CC(NC(=O)c1ccccc1)C(=O)OCC(=O)Nc1cccc(S(=O)(=O)N2CCCC2)c1 (stereo unspecified),-4.21%
14,CC(C)(C)c1ccc(S(=O)(=O)NCC2CCN(C(=O)C(=O)c3cc4ccccc4o3)CC2)cc1,3.67%
15,COc1cccc(C=CC(=O)C=CC=Cc2ccccc2)c1,-24.3%
16,O=C(Nc1cccc(NC(=O)c2ccc(Br)cc2)c1)c1ccccc1,66% (active)
17,O=c1c2cc(-c3ccccc3)sc2nc2n1N=C(c1cccs1)CS2,-11.2%
18,CCCCn1nnnc1C1(C)CCC(=O)N1Cc1ccc(OC)c(OC)c1 (stereo unspecified),-1.16%
19,Cn1c(SCC(=O)N2CCCc3ccccc32)nc2ccccc2c1=O,59.3% (active)
20,OC(c1ccccc1)(c1ccccc1)C1CCN(CCCOc2ccccc2)CC1,19.2%
21,CNS(=O)(=O)c1cccc(C(=O)OCC(=O)N2c3ccccc3NC(=O)C2(C)C)c1,0.12%
22,Cc1ccc(Sc2ccc(NC(=O)c3ccc(F)cc3)cc2C#N)cc1,47.8%

row,Structure (SMILES),inhibition
1,O=C(COC(=O)C12CC3CC(CC(O)(C3)C1)C2)NC12CC3CC(CC(C3)C1)C2,-12.3%
2,COC(=O)[C@]12C[C@H](CC(=O)NCCCCc3ccccc3)C(=O)N(Cc3ccc4c(c3)OCO4)C1=C[C@H](C(C)(C)C)O[C@@H]2C,-5.78%
3,Cc1ccc(CC2(C)C(=O)Nc3ccc(OC(F)(F)F)cc32)cc1 (stereo unspecified),-5.18%
4,O=C(C(=O)N1CCN(c2ccccc2)CC1)c1ccc2c(c1)OCO2,-15%
5,COc1ccc(NC(=O)COC(=O)Cn2c(C)nc3ccccc32)cc1OC,13.9%
6,O=C(CSc1nnc(COc2ccc(Cl)cc2)n1Cc1ccco1)N1CCNC1=O,11.4%
7,CN(C)S(=O)(=O)c1cccc(NC(=O)COc2ccc3ccccc3c2)c1,30.8%
8,Fc1ccc(/C=N/Nc2nc(-c3cccnc3)nc3ccccc23)cc1,55.8% (active)
9,COc1ccccc1N1CCN(C(=O)Cn2nnc(-c3cccs3)n2)CC1,2.09%
10,CC(C)(C)NC(=O)CN(C(=O)c1csnn1)c1ccccc1-c1ccccc1,5.99%
11,CC(=NNC(=O)c1ccc2nc[nH]c2c1)c1ccc(Br)cc1,51.9% (active)
12,CCOC(=O)c1cccc(NC(=O)CN(c2ccc(C)cc2)S(=O)(=O)c2c(C)noc2C)c1,72.2% (active)
13,COc1ccc2[nH]c(=O)c(CN(Cc3cccnc3)S(=O)(=O)c3ccccc3F)cc2c1,69.4% (active)
14,CC(C)(C)NC(=O)C(CCc1ccccc1)n1c(=O)c(-c2ccccc2)nc2ccccc21 (stereo unspecified),-53.9%
15,CCOc1cc(/C=N/NC(=O)c2c(C)nc3ccc(Cl)cn23)ccc1O,-3.33%
16,O=C(Nc1cccc(F)c1)c1coc(=O)c(Br)c1,-5.62%
17,CC(=O)N1Cc2cc(C(=O)NCc3cccc(F)c3)nc(-c3cccc(C4=CCCCC4)c3)c2[C@H]1CCO,18.2%
18,Cc1cccc(C)c1NC(=O)C(c1cccc2ccccc12)n1c(=O)c(-c2ccco2)nc2ccccc21 (stereo unspecified),-9.07%
19,NS(=O)(=O)c1ccc(CNC(=S)NC(=O)c2ccco2)cc1,6.18%
20,COc1ccc(CCNC(=O)c2ccc(CS(=O)(=O)c3ccc(Br)cc3)o2)cc1OC,77.3% (active)
